Measurements: article PMC5791907 (European journal of medicinal chemistry, 2018)

Assays:
HeLa cells [1] = test: Flow cytometric analysis of cell cycle distribution; format: cell-based, human; conditions: 24 h treatment, evident at 500 nM
Summary of the method: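 HeLa cells (5 × 10^5) exposed to a range of test compound concentrations for 24 h, collected, and fixed in ice-cold 70% ethanol. Treated with lysis buffer containing RNase A and 0.1% Triton X-100, stained with PI, then analysed by flow cytometry. Phase distribution taken from DNA histograms. Mean ± SEM of two independent experiments.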

HeLa cells [2] = test: Apoptosis assay; format: cell-based, human; conditions: 24 h incubation, further increased at 48 h
[3] = test system: L1210, FM3A, CEM and HeLa cell lines; test: Antiproliferative activity over the panel of four cancer cell lines; format: cell-based
Summary of the method: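 Cells were seeded at 300,000–500,000 cells/mL with serial dilutions of test compound and incubated at 37 °C: 2 days for L1210 and FM3A, 3 days for CEM, and 4 days for HeLa. Cell number was counted with a Coulter counter. For each line, IC50 was the concentration that inhibited proliferation by 50%.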

HeLa cells [4] = test: ROS production; format: cell-based, human; conditions: 250 nM, starting after 12–24 h
HeLa cells [5] = test: Western blot analysis of cell cycle checkpoint and apoptosis proteins; format: cell-based, human
HeLa cells [6] = test: Mitochondrial membrane potential; format: cell-based, human; conditions: 100–250 nM, 6-48 h
Summary of the method: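 HeLa cells treated with test compound for 6, 12, 24 or 48 h, then stained with the lipophilic cationic probe JC-1. Mitochondrial potential read by flow cytometry. Data are mean ± SEM of three independent experiments.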

COC(=O)c1sc(-c2ccccc2)cc1Nc1cc(OC)c(OC)c(OC)c1 [Compound 4a, Methyl 5-phenyl-3-[(3,4,5-trimethoxyphenyl)amino]thiophene-2-carboxylate]
Effect on cell cycle progression (HeLa cells [1]): induced a G2/M arrest | Induction of apoptosis (annexin-V/PI) (HeLa cells [2]): induced a significant proportion of apoptotic cells

COC(=O)c1sc(-c2cc(OC)c(OC)c(OC)c2)cc1Nc1cc(OC)c(OC)c(OC)c1 [Compound 4p, Methyl 5-(3,4,5-trimethoxyphenyl)-3-[(3,4,5-trimethoxyphenyl)amino]thiophene-2-carboxylate]
antiproliferative activity (in words) ([3]; four cancer cell lines): not active

COC(=O)c1sc(-c2ccc(C)cc2)cc1Nc1cc(OC)c(OC)c(OC)c1 [Compound 4i, Methyl 5-(p-tolyl)-3-[(3,4,5-trimethoxyphenyl)amino]thiophene-2-carboxylate]
Effect on cell cycle progression (HeLa cells [1]): induced a G2/M arrest | Induction of apoptosis (annexin-V/PI) (HeLa cells [2]): induced a significant proportion of apoptotic cells

COC(=O)c1sc(-c2cccs2)cc1Nc1cc(OC)c(OC)c(OC)c1 [Compound 4c, Methyl 4-[(3,4,5-trimethoxyphenyl)amino]-[2,2′-bithiophene]-5-carboxylate]
ROS production (HeLa cells [4]): induced significant production of ROS | PARP cleavage (HeLa cells [5]): concentration-and time-dependent cleavage of PARP | cyclin B1 expression (HeLa cells [5]; 24 h, concentration-dependent, marked reduction at 48 h): increase in cyclin B1 expression | cdc25c expression (HeLa cells [5]; 24 h, even at 100 nM): marked reduction in the expression of phosphatase cdc25c | phosphorylated Cdk1 (HeLa cells [5]; 24 h and 48 h, 250 nM): decrease in the phosphorylated form of cyclin dependent kinase-1 | expression of anti-apoptotic proteins Bcl-2 and Mcl-1 (HeLa cells [5]; starting after 24 h, even at 0.1 μM): decreased | Mitochondrial depolarization (cells with low Δψmt) (HeLa cells [6]): time-dependent increase in the percentage of cells with low Δψmt | Effect on cell cycle progression (HeLa cells [1]): induced a G2/M arrest | IC50 ([3]; read-out: mean IC50 value (antiproliferative activity), mean over cell lines): 0.14 µM | Induction of apoptosis (annexin-V/PI) (HeLa cells [2]): induced a significant proportion of apoptotic cells
